Reference: ChEMBL document CHEMBL3098104, “Design, synthesis and preliminary SAR studies of novel N-arylmethyl substituted piperidine-linked aniline derivatives as potent HIV-1 NNRTIs” (Bioorg Med Chem, 2014)

How the values were obtained:
[1] = tested on: Human immunodeficiency virus 1; assay: Antiviral activity against HIV1 RES056 harboring reverse transcriptase K103N/Y181C mutant infected in human MT4 cells assessed as inhibition of viral cytopathicity after 5 days by MTT assay; assay type: functional, organism-based; settings: Human immunodeficiency virus 1, RES056, MT4, 120 h
In short: (§1)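 MT-4 cells pelleted 5 min at 1000 rpm, resuspended at 6 × 10^5 cells/ml and plated. Compounds added from 10× stocks at the start, in triplicate wells, to HIV-infected and mock-infected cells in parallel. Viability read by MTT 5 days after infection. EC50 is 50% protection from virus-induced cytotoxicity. CC50 is 50% loss of viability in mock-infected cells. SI = CC50/EC50. Median of two or three parallel assays.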

[2] = tested on: Human immunodeficiency virus 1; assay: Antiviral activity against wild-type HIV1 3B infected in human MT4 cells assessed as inhibition of viral cytopathicity after 5 days by MTT assay; assay type: functional, organism-based; settings: Human immunodeficiency virus 1, 3B, MT4, 120 h
In short: (§2)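 HIV-infected MT-4 cells were compared with mock-infected wells in triplicate. Exponentially growing cells were pelleted for 5 min at 1000 rpm and resuspended at 6 × 10^5 cells/ml. Compound was added at the start of infection from stocks at 10× final concentration. Viability was read by MTT five days post-infection. EC50 is the concentration giving 50% protection against virus-induced cytotoxicity, taken as the median of two or three parallel assays.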

[3] = Cytotoxicity against human MT4 cells assessed as cell viability after 5 days by MTT assay; assay type: cell-based
In short: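 Mock-infected MT-4 cells, from exponentially growing cultures pelleted and resuspended at 6 × 10^5 cells/ml, were run in triplicate wells alongside the infected series. Compound was added from 10× stocks at the start of the experiment. Viability was read by MTT after five days. CC50 is the concentration that lowers viability by 50%, taken as the median of two or three parallel assays.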

[4] = Selectivity index, ratio of CC50 for human MT4 cells to EC50 for HIV1 RES056 harboring reverse transcriptase K103N/Y181C mutant infected in human MT4 cells; assay type: toxicity, cell-based; settings: read-out: Ratio CC50/EC50; in short: as §1
[5] = Selectivity index, ratio of CC50 for human MT4 cells to EC50 for HIV1 3B infected in human MT4 cells; assay type: toxicity, cell-based; settings: read-out: Ratio CC50/EC50
In short: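 MT-4 cells at 6 × 10^5 cells/ml, in triplicate wells, infected with HIV-1 IIIB or mock-infected. Compounds added from 10× stocks at the start of infection. MTT viability read on day 5. SI = CC50 (mock-infected cells) / EC50 (IIIB). Median of two or three parallel assays.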

[6] = tested on: Human immunodeficiency virus 1; assay: Fold resistance, ratio of EC50 for HIV1 RES056 expressing K103N/Y181C mutant infected in human MT4 cells to EC50 for wild-type HIV1 3B infected in human MT4 cells; assay type: functional
In short: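 MTT protection assay in MT-4 cells run in parallel against the K103N/Y181C double mutant (RES056) and wild-type IIIB. Viability read 5 days after infection. Fold resistance = EC50 against the mutant divided by EC50 against IIIB. Median of two or three parallel assays.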

[7] = tested on: Human immunodeficiency virus 2; assay: Antiviral activity against HIV2 ROD infected in human MT4 cells assessed as inhibition of viral cytopathicity after 5 days by MTT assay; assay type: functional, organism-based; settings: Human immunodeficiency virus 2, ISOLATE ROD, MT4, 120 h; in short: as §2
[8] = target: Human immunodeficiency virus type 1 reverse transcriptase (Human immunodeficiency virus 1, UniProt Q72547); assay: Inhibition of wild-type HIV1 reverse transcriptase assessed as incorporation of biotin-labeled dUTP
In short: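 HIV-1 RT enzyme assay with poly(A)·oligo(dT)15 as template-primer. Incorporation of digoxigenin- and biotin-labeled dUTP into DNA was read colorimetrically with the peroxidase substrate ABTS.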

SMILES	EC50 [1] [µM]	EC50 [2] [µM]	CC50 at 120 h [3] [µM]	selectivity ratio [4]	selectivity ratio [5]	Ratio EC50 [6]	EC50 [7] [µM]	IC50 [8] [µM]
Cc1cc(C#N)cc(C)c1Oc1ccc([N+](=O)[O-])c(NC2CCN(Cc3ccc(CO)cc3)CC2)c1	> 11	0.14	11	< 1	80	>80	> 11	
Cc1cc(C#N)cc(C)c1Oc1ccc([N+](=O)[O-])c(NC2CCN(Cc3ccc(C(=O)O)cc3)CC2)c1	> 30	0.19	30	< 1	159	>159	> 30	
Cc1cc(C#N)cc(C)c1Oc1ccc([N+](=O)[O-])c(NC2CCN(Cc3ccc(S(C)(=O)=O)cc3)CC2)c1	> 234	0.022	> 234		> 10800	>10770	> 234	0.36
Cc1cc(C#N)cc(C)c1Oc1ccc([N+](=O)[O-])c(NC2CCN(Cc3ccc(C(N)=O)cc3)CC2)c1	> 27	0.062	27	< 1	430	>430	> 27	
Cc1cc(C#N)cc(C)c1Oc1ccc([N+](=O)[O-])c(NC2CCN(Cc3ccc(S(N)(=O)=O)cc3)CC2)c1	> 23	0.029	23	< 1	782	>782	> 23	
COC(=O)c1ccc(CN2CCC(Nc3cc(Oc4c(C)cc(C#N)cc4C)ccc3[N+](=O)[O-])CC2)cc1	> 160	0.13	≥ 160		≥ 1210	>1208	> 160	
Cc1cc(C#N)cc(C)c1Oc1ccc([N+](=O)[O-])c(NC2CCN(Cc3ccccc3)CC2)c1	> 2.8	0.63	2.8	< 1	4.4	>4.4	> 2.8	
Cc1cc(C)c(Oc2ccc([N+](=O)[O-])c(NC3CCN(Cc4ccc([N+](=O)[O-])cc4)CC3)c2)c(C)c1	> 147	2.1	147	< 1	70	>70	> 147	
Cc1cc(C)c(Oc2ccc([N+](=O)[O-])c(NC3CCN(Cc4ccncc4)CC3)c2)c(C)c1	> 21	0.082	21	< 1	258	>258	> 21	
CC(=O)c1ccc(CN2CCC(Nc3cc(Oc4c(C)cc(C)cc4C)ccc3[N+](=O)[O-])CC2)cc1	> 138	0.11	138	< 1	1310	>1312	> 138	
Cc1cc(C)c(Oc2ccc([N+](=O)[O-])c(NC3CCN(Cc4ccc(CO)cc4)CC3)c2)c(C)c1	> 25	0.096	25	< 1	255	>255	> 25	
Cc1cc(C)c(Oc2ccc([N+](=O)[O-])c(NC3CCN(Cc4ccc(C(=O)O)cc4)CC3)c2)c(C)c1	> 35	0.22	35	< 1	161	>161	> 35	
Cc1cc(C)c(Oc2ccc([N+](=O)[O-])c(NC3CCN(Cc4ccc(S(C)(=O)=O)cc4)CC3)c2)c(C)c1	> 158	0.027	158	< 1	5900	>5895	> 158	
Cc1cc(C)c(Oc2ccc([N+](=O)[O-])c(NC3CCN(Cc4ccc(C(N)=O)cc4)CC3)c2)c(C)c1	> 27	0.059	27	< 1	457	>457	> 27	
Cc1cc(C)c(Oc2ccc([N+](=O)[O-])c(NC3CCN(Cc4ccc(S(N)(=O)=O)cc4)CC3)c2)c(C)c1	> 22	0.036	22	< 1	615	>615	> 22	
COC(=O)c1ccc(CN2CCC(Nc3cc(Oc4c(C)cc(C)cc4C)ccc3[N+](=O)[O-])CC2)cc1	> 248	1	> 248		> 246	>246	> 248	
Cc1cc(C)c(Oc2ccc([N+](=O)[O-])c(NC3CCN(Cc4ccccc4)CC3)c2)c(C)c1	> 25	0.66	25	< 1	37	>37	> 25	
CC(=O)Nc1ccc(Oc2c(C)cc(C#N)cc2C)cc1NC1CCN(Cc2ccc(S(N)(=O)=O)cc2)CC1		> 228	> 228				> 228	
Cc1cc(C#N)cc(C)c1Oc1ccc(N)c(NC2CCN(Cc3ccc(S(N)(=O)=O)cc3)CC2)c1.Cl	4.8	0.043	22	4.4	505	114	> 22	
Cc1cc(C#N)cc(C)c1Oc1ccc([N+](=O)[O-])c(NC2CCN(Cc3ccc([N+](=O)[O-])cc3)CC2)c1	> 182	0.67	182	< 1	269	>269	> 182	
Cc1cc(C#N)cc(C)c1Oc1ccc([N+](=O)[O-])c(NC2CCN(Cc3ccncc3)CC2)c1	> 19	0.056	19	< 1	336	>336	> 19	
CC(=O)c1ccc(CN2CCC(Nc3cc(Oc4c(C)cc(C#N)cc4C)ccc3[N+](=O)[O-])CC2)cc1	> 251	0.15	> 251		> 1630	>1630	> 251	
CC(C)Nc1cccnc1N1CCN(C(=O)c2cc3cc(NS(C)(=O)=O)ccc3[nH]2)CC1 [DELAVIRDINE]	> 36		> 36		> 277	>277		
O=c1[nH]cnc2c1ncn2[C@H]1CC[C@@H](CO)O1 [DIDANOSINE]		19	> 212	> 12	> 11		18	
O=C1Nc2ccc(Cl)cc2[C@@](C#CC2CC2)(C(F)(F)F)O1 [EFAVIRENZ]		0.0074	> 6.3	> 12	> 855	70		
Cc1cn([C@H]2C[C@H](N=[N+]=[N-])[C@@H](CO)O2)c(=O)[nH]c1=O [ZIDOVUDINE]	0.0074	0.0072	> 94	> 12600	> 13100		0.0057	
